# Assay outcomes (PubChem BioAssay)
# A selection: hits, their analogues and other compounds. The true share with any hit is near 4.6%.
# MDM2 E3 inh = blocks human Mdm2 ubiquitin ligase activity | cell-based MDM2 ubiquitination luciferase reporter, 2 h; 0 = plate control, 100 = twice control, blank-subtracted | signal enhancement, % at 5 µM | 210,000 compounds, 0.11% hits;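 active means signal enhancement of 30% or more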;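 further: luminescence tracks abundance of the self-degrading MDM2-luciferase fusion protein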
#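 Assay system: stable mammalian line carrying autodegrading MDM2–luciferase fusion reporter; Input: 2000 cells in each well; Compound dosing: single-point 5 µM; Schedule: 2 h compound exposure at 37 °C; Signal: SteadyLite luciferase luminescence after 15 min room-temperature reagent incubation; Evaluation: % luminescence enhancement versus blank-corrected plate control mean; Benchmarks: plate controls and plate blanks.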
# APP 5'UTR act = activates APP 5'UTR luciferase reporter; AID 1276; SH-SY5Y APP 5'UTR luciferase reporter, luminescence; zero percent = DMSO vehicle wells; 190,000 compounds, 1% hits; activation, % at 2 µM;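 active means activation above a set limit, based on mean plus 3 SD of controls, cut at about 140% in these data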
# STAT1 act = activators of IFN-gamma induced STAT1 signaling | 200,000 compounds, 2.6% hits | activation (% of control), % at 5.5 µM | NIH 3T3 STAT1-luciferase reporter, luminescence; 100% = IFN-gamma alone, no compound;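 active means activation above the screen-wide mean activation plus 3 SD, cut at about 130% in these data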;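 further: raw ratio to IFN-gamma control signal so 100% means no change and 0% no light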
# Wee1 stabilizer = inhibitors of human Wee1 degradation | AID 1321 | HeLa Luc-Wee1K328M stability, luciferase luminescence; 100% = proteasome inhibitor MG132 effect | 220,000 compounds, 1.2% hits | reporter increase, % at 5 µM;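 active means activation above the mean of all tested compounds plus 3 SD, set per screening run, cut at about 8.8% in these data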;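 further: cells exposed to compound for 20 h before luminescence read; 0% = DMSO alone and 100% = MG132 at 30 µM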
# Target sequence (P30291 whole entry K328M): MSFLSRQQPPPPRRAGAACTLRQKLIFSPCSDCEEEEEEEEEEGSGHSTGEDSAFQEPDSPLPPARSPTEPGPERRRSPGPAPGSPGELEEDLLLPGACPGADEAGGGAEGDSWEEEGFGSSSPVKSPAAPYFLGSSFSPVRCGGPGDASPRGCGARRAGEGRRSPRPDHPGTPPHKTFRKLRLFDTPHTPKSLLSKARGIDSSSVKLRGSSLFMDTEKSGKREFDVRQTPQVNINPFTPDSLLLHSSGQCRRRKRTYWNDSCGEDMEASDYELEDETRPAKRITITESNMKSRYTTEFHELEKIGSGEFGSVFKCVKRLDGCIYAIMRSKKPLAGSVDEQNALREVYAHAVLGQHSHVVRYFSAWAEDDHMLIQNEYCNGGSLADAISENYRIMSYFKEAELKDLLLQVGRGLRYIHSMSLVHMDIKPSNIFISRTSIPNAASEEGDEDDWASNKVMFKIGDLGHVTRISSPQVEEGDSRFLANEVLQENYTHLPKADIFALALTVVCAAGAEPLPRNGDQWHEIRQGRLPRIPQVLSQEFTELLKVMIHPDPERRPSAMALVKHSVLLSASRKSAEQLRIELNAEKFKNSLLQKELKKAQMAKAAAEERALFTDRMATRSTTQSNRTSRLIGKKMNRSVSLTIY
# p97 inhibitor = human p97 ATPase inhibition; P55072; 220,000 compounds, 0.42% hits; inhibition, % at 8 µM; recombinant p97 ATPase, Kinase-Glo ATP luminescence, 3 h; AID 1481; in the data active means inhibition above about 15%;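 further: 0% = DMSO vehicle and 100% = wells lacking enzyme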
# NF-kB expr up = compounds increasing NF-kB expression in human neuronal cells; AID 1239; 190,000 compounds, 1.6% hits; fold change at 12.5 µM; NF-kB reporter expression; stronger effect = higher value; in the data active means fold change above about 3.3
# Starred values were filed as active, the others as inactive; x = no result shown.
SMILES,MDM2 E3 inh,APP 5'UTR act,STAT1 act,Wee1 stabilizer,p97 inhibitor,NF-kB expr up
Cc1cc(SCC(=O)Nc2ccc(O)cc2)n2ncc(-c3ccccc3)c2n1,-12,x,x,1,5,x
CC(C)CN1CCC(CN(C)Cc2nc(-c3cnccn3)no2)CC1,9,19,103,2,0,x
O=C1C2C3C=CC(C4CC34)C2C(=O)N1/N=C/c1ccc([N+](=O)[O-])s1 (stereo not drawn),-15,-1,110,2,4,1.5
Cc1ccc(/C=N/NC(=O)NC23CC4CC(CC(C4)C2)C3)o1,-11,x,x,10*,3,x
COc1ccc(NC2=C(Cl)C(=O)N(CCc3ccccc3)C2=O)cc1,-6,87,142*,0,5,2.8
COc1cc(SC)ccc1C(=O)Nc1ccccc1,-6,58,135*,1,3,3.7*
CC(C)(C)c1ccc(-c2nnc(N)s2)cc1,-21,146*,132*,2,-3,4.9*
NC(=O)COC(=O)c1ccc(-c2ccccc2)cc1,-10,16,99,-1,5,1.1
COc1ccc(CCn2c(C(C)C)nc3oc4ccccc4c(=O)c3c2=O)cc1,-59,x,x,4,-1,x
COC(=O)c1ccc(-c2nc(-c3cccs3)no2)cc1,-80,136*,53,1,-1,1
COC(=O)c1sccc1NC(=O)Nc1ccc(Cl)c(Cl)c1,-26,16,144*,3,1,2.4
Cc1ccc2nc(-c3ccc(SCC(=O)N4CCc5ccccc54)nc3)[nH]c2c1,-14,134,131*,-1,2,1.3
COc1ccccc1NS(=O)(=O)c1cccc(NC(=O)c2cc3ccccc3oc2=O)c1,2,97,140*,2,1,2.8
CC(=O)Nc1cccc(C(=O)/C=C/c2ccc(C)cc2)c1,-14,18,93,2,-4,2.1
Cc1ccc(N/C=C/C(=O)c2cccs2)cc1,-81,214*,22,8,9,1.9
CC(C)[C@H](Nc1ncnc2c1oc1ccccc12)C(=O)O,-7,x,x,-2,5,x
COc1ccc(NC(=O)Nc2ccc(OC)cc2)cc1,-17,10,115,-1,1,1.7
CCc1ccc(C(=O)CN2C(=O)NC(C)(CCc3ccccc3)C2=O)cc1 (stereo not drawn),-12,-6,103,0,3,0.79
Cc1ccc(NC(=S)N2CCC(c3ccccc3)C2)c(Cl)c1 (stereo not drawn),x,190*,93,0,2,6.5*
Cc1cc(C(=O)NC(Cc2ccccc2)C(=O)O)c(C)o1 (stereo not drawn),-7,x,x,-2,2,x
O=C(COc1cccc2cccnc12)N/N=C/c1ccccc1O,-28,x,x,-4,9,x
OCCC1CN(Cc2cccn2-c2cccnc2)CCN1C1CCCCC1 (stereo not drawn),-4,-3,103,5,-1,x
CC1=C(C(=O)NC(C)c2ccccc2)C2(CCC(C)CC2)OC1=O (stereo not drawn),x,x,x,-1,6,x
COc1cc(/C=N/NC(=O)CC2(C)OCCCO2)ccc1OCc1ccccc1,5,4,113,0,5,1.2
CC(C)Cc1ccc(/C=C/C(=O)NC2CC2)cc1,-6,63,147*,8,1,3.2
